# “And” between values parts separate entries of the source, which are not always exact repeats. Identical values can stand only once.
# Test system: U2OS
# Test: Multiplex assay against U2OS
# Assay type: toxicity, cell-based
# Conditions: human
# How it was run: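 Imaging took place on a CQ1 microscope at 37°C and 5% CO2 once compound had been added to live cells stained at seeding with Hoechst33342, BioTracker Green Microtubule Cytoskeleton Dye, MitoTracker Red and Annexin V Alexa Fluor 680. CellPathfinder machine-learning gating classed cells as Hoechst high-intensity objects or normal cells, classed normal cells as having healthy, pyknosed or fragmented nuclei, and classed pyknosed cells as mitotic or apoptotic. Tubulin, mitochondrial-mass and membrane-permeability phenotypes are per cents of the healthy-nucleus cells.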
# [1] = 12 h, 1 µM, compound concentration 1 uM, replicate 1
# [2] = 12 h, 1 µM, compound concentration 1 uM, replicate 2
# [3] = 12 h, 10 µM, compound concentration 10 uM, replicate 1
# [4] = 12 h, 10 µM, compound concentration 10 uM, replicate 2
# [5] = 24 h, 1 µM, compound concentration 1 uM, replicate 1
# [6] = 24 h, 1 µM, compound concentration 1 uM, replicate 2
# [7] = 24 h, 10 µM, compound concentration 10 uM, replicate 1
# [8] = 24 h, 10 µM, compound concentration 10 uM, replicate 2
# [9] = 48 h, 1 µM, compound concentration 1 uM, replicate 1
# [10] = 48 h, 1 µM, compound concentration 1 uM, replicate 2
# [11] = 48 h, 10 µM, compound concentration 10 uM, replicate 1
# [12] = 48 h, 10 µM, compound concentration 10 uM, replicate 2
structure (smiles),measurement,setting,value
c1cn2cc(-c3ccc4cn[nH]c4c3)nc(Nc3ccc(N4CCOCC4)cc3)c2n1 [ENTOSPLETINIB],Population Apoptotic (%),[1],32%
same,Population Fragmented Nuclei (%),[1],13%
same,Population Healthy Nuclei (%),[1],66%
same,Population Hoechst High Intensity Objects (%),[1],4%
same,Population Membrane Permeable-Phenotype (%),[1],13%
same,Population Mitochondria Different-Phenotype (%),[1],36%
same,Population Mitotic Cells (%),[1],67%
same,Population Normal (%),[1],95%
same,Population Pyknosed Nuclei (%),[1],20%
same,Population Tubulin-Different-Phenotype (%),[1],41%
same,Total Cell Count,[1],172
same,Population Apoptotic (%),[2],40%
same,Population Fragmented Nuclei (%),[2],16%
same,Population Healthy Nuclei (%),[2],73%
same,Population Hoechst High Intensity Objects (%),[2],5%
same,Population Membrane Permeable-Phenotype (%),[2],10%
same,Population Mitochondria Different-Phenotype (%),[2],23%
same,Population Mitotic Cells (%),[2],60%
same,Population Normal (%),[2],94%
same,Population Pyknosed Nuclei (%),[2],9%
same,Population Tubulin-Different-Phenotype (%),[2],25%
same,Total Cell Count,[2],59
same,Population Apoptotic (%),[3],76%
same,Population Fragmented Nuclei (%),[3],37%
same,Population Healthy Nuclei (%),[3],7%
same,Population Membrane Permeable-Phenotype (%),[3],12%
same,Population Mitochondria Different-Phenotype (%),[3],61%
same,Population Mitotic Cells (%),[3],23%
same,Population Pyknosed Nuclei (%),[3],55%
same,Population Tubulin-Different-Phenotype (%),[3],73%
same,Total Cell Count,[3],161
same,Population Apoptotic (%),[4],92%
same,Population Fragmented Nuclei (%),[4],30%
same,Population Healthy Nuclei (%),[4],2%
same,Population Hoechst High Intensity Objects (%),[4],25%
same,Population Membrane Permeable-Phenotype (%),[4],21%
same,Population Mitochondria Different-Phenotype (%),[4],82%
same,Population Mitotic Cells (%),[4],7%
same,Population Normal (%),[4],74%
same,Population Pyknosed Nuclei (%),[4],67%
same,Population Tubulin-Different-Phenotype (%),[4],78%
same,Total Cell Count,[4],56
same,Population Apoptotic (%),[5],37%
same,Population Fragmented Nuclei (%),[5],12%
same,Population Healthy Nuclei (%),[5],70%
same,Population Membrane Permeable-Phenotype (%),[5],4%
same,Population Mitochondria Different-Phenotype (%),[5],33%
same,Population Mitotic Cells (%),[5],62%
same,Population Pyknosed Nuclei (%),[5],16%
same,Population Tubulin-Different-Phenotype (%),[5],24%
same,Total Cell Count,[5],182
same,Population Apoptotic (%),[6],14%
same,Population Fragmented Nuclei (%),[6],14%
same,Population Healthy Nuclei (%),[6],74%
same,Population Hoechst High Intensity Objects (%),[6],4%
same,Population Membrane Permeable-Phenotype (%),[6],17%
same,Population Mitochondria Different-Phenotype (%),[6],15%
same,Population Mitotic Cells (%),[6],85%
same,Population Normal (%),[6],95%
same,Population Pyknosed Nuclei (%),[6],11%
same,Population Tubulin-Different-Phenotype (%),[6],21%
same,Total Cell Count,[6],78
same,Population Apoptotic (%),[7],70%
same,Population Fragmented Nuclei (%),[7],35%
same,Population Healthy Nuclei (%),[7],6%
same,Population Hoechst High Intensity Objects (%),[7],23%
same,Population Membrane Permeable-Phenotype (%),[7],7%
same,Population Mitochondria Different-Phenotype (%),[7],49%
same,Population Mitotic Cells (%),[7],29%
same,Population Normal (%),[7],76%
same,Population Pyknosed Nuclei (%),[7],57%
same,Population Tubulin-Different-Phenotype (%),[7],53%
same,Total Cell Count,[7],186
same,Population Apoptotic (%),[8],89%
same,Population Fragmented Nuclei (%),[8],33%
same,Population Healthy Nuclei (%),[8],2%
same,Population Hoechst High Intensity Objects (%),[8],26%
same,Population Membrane Permeable-Phenotype (%),[8],8%
same,Population Mitochondria Different-Phenotype (%),[8],36%
same,Population Mitotic Cells (%),[8],10%
same,Population Normal (%),[8],73%
same,Population Pyknosed Nuclei (%),[8],64%
same,Population Tubulin-Different-Phenotype (%),[8],20%
same,Total Cell Count,[8],65
same,Population Apoptotic (%),[9],46%
same,Population Fragmented Nuclei (%),[9],9%
same,Population Membrane Permeable-Phenotype (%),[9],4%
same,Population Mitochondria Different-Phenotype (%),[9],14%
same,Population Mitotic Cells (%),[9],53%
same,Population Pyknosed Nuclei (%),[9],12%
same,Population Tubulin-Different-Phenotype (%),[9],13%
same,Total Cell Count,[9],206
same,Population Apoptotic (%),[10],37%
same,Population Fragmented Nuclei (%),[10],11%
same,Population Healthy Nuclei (%),[10],77%
same,Population Hoechst High Intensity Objects (%),[10],3%
same,Population Membrane Permeable-Phenotype (%),[10],22%
same,Population Mitochondria Different-Phenotype (%),[10],20%
same,Population Mitotic Cells (%),[10],62%
same,Population Normal (%),[10],96%
same,Population Pyknosed Nuclei (%),[10],10%
same,Population Tubulin-Different-Phenotype (%),[10],22%
same,Total Cell Count,[10],111
same,Population Apoptotic (%),[11],59%
same,Population Fragmented Nuclei (%),[11],33%
same,Population Healthy Nuclei (%),[11],7%
same,Population Hoechst High Intensity Objects (%),[11],29%
same,Population Membrane Permeable-Phenotype (%),[11],7%
same,Population Mitochondria Different-Phenotype (%),[11],21%
same,Population Mitotic Cells (%),[11],40%
same,Population Normal (%),[11],70%
same,Population Pyknosed Nuclei (%),[11],58%
same,Population Tubulin-Different-Phenotype (%),[11],16%
same,Total Cell Count,[11],232
same,Population Apoptotic (%),[12],82%
same,Population Fragmented Nuclei (%),[12],34%
same,Population Healthy Nuclei (%),[12],2%
same,Population Hoechst High Intensity Objects (%),[12],28%
same,Population Membrane Permeable-Phenotype (%),[12],20%
same,Population Mitochondria Different-Phenotype (%),[12],30%
same,Population Mitotic Cells (%),[12],17%
same,Population Normal (%),[12],71%
same,Population Pyknosed Nuclei (%),[12],63%
same,Population Tubulin-Different-Phenotype (%),[12],20%
same,Total Cell Count,[12],79
Cn1cc(C2=C(c3cn(C4CCN(Cc5ccccn5)CC4)c4ccccc34)C(=O)NC2=O)c2ccccc21 [ENZASTAURIN],Population Apoptotic (%),[1],65% and 50%
same,Population Fragmented Nuclei (%),[1],20% and 9%
same,Population Healthy Nuclei (%),[1],30% and 78%
same,Population Hoechst High Intensity Objects (%),[1],4% and 5%
same,Population Membrane Permeable-Phenotype (%),[1],58%
same,Population Mitotic Cells (%),[1],34% and 50%
same,Population Normal (%),[1],95% and 94%
same,Population Tubulin-Different-Phenotype (%),[1],48%
same,Total Cell Count,[1],159 and 95
same,Population Apoptotic (%),[2],76% and 37%
same,Population Fragmented Nuclei (%),[2],18% and 16%
same,Population Healthy Nuclei (%),[2],45% and 70%
same,Population Hoechst High Intensity Objects (%),[2],11% and 17%
same,Population Membrane Permeable-Phenotype (%),[2],63% and 33%
same,Population Mitotic Cells (%),[2],23% and 62%
same,Population Normal (%),[2],88% and 82%
same,Population Pyknosed Nuclei (%),[2],35% and 13%
same,Population Tubulin-Different-Phenotype (%),[2],100% and 34%
same,Total Cell Count,[2],147 and 102
same,Population Apoptotic (%),[5],89% and 53%
same,Population Fragmented Nuclei (%),[5],15% and 5%
same,Population Normal (%),[5],83% and 96%
same,Total Cell Count,[5],194 and 119
same,Population Apoptotic (%),[6],62%
same,Population Fragmented Nuclei (%),[6],14% and 8%
same,Population Hoechst High Intensity Objects (%),[6],14% and 10%
same,Population Membrane Permeable-Phenotype (%),[6],19%
same,Population Mitotic Cells (%),[6],37%
same,Population Normal (%),[6],85% and 89%
same,Population Tubulin-Different-Phenotype (%),[6],17%
same,Total Cell Count,[6],149 and 124
O=C(NCCN1CCOCC1)c1ccc2c(c1)C(=O)c1ccc(Nc3ccc(F)c(NC(=O)c4ccccc4)c3)cc1CC2 [FS-694],Population Apoptotic (%),[3],75% and 25%
same,Population Healthy Nuclei (%),[3],83% and 54%
same,Population Membrane Permeable-Phenotype (%),[3],67% and 52%
same,Population Mitochondria Different-Phenotype (%),[3],18% and 50%
same,Population Mitotic Cells (%),[3],25% and 74%
same,Population Normal (%),[3],95% and 53%
same,Population Pyknosed Nuclei (%),[3],8% and 13%
same,Population Tubulin-Different-Phenotype (%),[3],48% and 88%
same,Total Cell Count,[3],178 and 187
same,Population Fragmented Nuclei (%),[4],40% and 27%
same,Population Healthy Nuclei (%),[4],47% and 65%
same,Population Membrane Permeable-Phenotype (%),[4],53% and 54%
same,Population Mitotic Cells (%),[4],60% and 90%
same,Population Normal (%),[4],47% and 90%
same,Population Pyknosed Nuclei (%),[4],11% and 7%
same,Total Cell Count,[4],150 and 127
same,Population Apoptotic (%),[7],37% and 42%
same,Population Healthy Nuclei (%),[7],48% and 84%
same,Population Membrane Permeable-Phenotype (%),[7],54% and 41%
same,Population Mitotic Cells (%),[7],62% and 57%
same,Population Normal (%),[7],55% and 95%
same,Population Pyknosed Nuclei (%),[7],23% and 8%
same,Total Cell Count,[7],224 and 170
same,Population Apoptotic (%),[8],50%
same,Population Fragmented Nuclei (%),[8],45% and 17%
same,Population Healthy Nuclei (%),[8],39% and 76%
same,Population Membrane Permeable-Phenotype (%),[8],62% and 37%
same,Population Mitotic Cells (%),[8],50%
same,Population Normal (%),[8],47% and 91%
same,Population Pyknosed Nuclei (%),[8],14% and 5%
same,Total Cell Count,[8],160 and 131

# — ChEMBL document CHEMBL4689842, “EUbOPEN Chemogenomics Library wave 1” (2021)
